target: T1, Glucagon receptor (Homo sapiens, UniProt P47871); assay: Inhibitory concentration against binding to the human glucagon receptor (hGR)
T1 sequence (P47871 whole entry): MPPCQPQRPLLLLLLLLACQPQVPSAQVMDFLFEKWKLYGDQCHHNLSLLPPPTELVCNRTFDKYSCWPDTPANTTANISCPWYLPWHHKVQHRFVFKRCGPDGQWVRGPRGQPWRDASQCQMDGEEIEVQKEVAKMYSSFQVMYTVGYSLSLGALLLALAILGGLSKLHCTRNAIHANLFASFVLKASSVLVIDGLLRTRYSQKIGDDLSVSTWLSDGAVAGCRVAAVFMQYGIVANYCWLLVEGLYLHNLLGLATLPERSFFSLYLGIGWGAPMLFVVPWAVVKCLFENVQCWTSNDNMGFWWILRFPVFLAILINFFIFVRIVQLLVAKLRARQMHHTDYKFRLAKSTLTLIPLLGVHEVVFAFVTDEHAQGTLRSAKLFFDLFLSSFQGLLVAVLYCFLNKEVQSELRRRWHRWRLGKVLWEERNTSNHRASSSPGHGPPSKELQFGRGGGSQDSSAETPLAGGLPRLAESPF

Compound	IC50 [nM]
CC(C)=Cc1c(C(C)C)nc(C(C)C)c(CO)c1-c1ccc(F)cc1	7000
C=Cc1c(C(C)C)nc(C(C)C)c(CO)c1-c1ccc(F)cc1	6000
COC(=O)c1c(C(C)C)nc(C(C)C)c(CO)c1-c1ccc(F)cc1	9500
CCCCCc1c(CC)nc(CC)c(CO)c1-c1ccccc1	20000
CCCCCc1c(C(C)C)nc(C(C)C)c(C(C)O)c1-c1ccc(F)cc1 (configuration not stated)	300
CCCCCc1c(C)nc(C)c(CO)c1-c1ccccc1	> 20000
CCCCc1c(C(C)C)nc(C(C)C)c(C(C)O)c1-c1ccc(F)cc1 (configuration not stated)	250
CCCCCCc1c(C(C)C)nc(C(C)C)c(CO)c1-c1ccc(F)cc1	350
CCCCCc1c(C(C)C)nc(C(C)C)c(CO)c1-c1ccc(F)cc1	700
CCCCCc1c(C(C)C)nc(C(C)C)c(CO)c1-c1ccccc1	1400
CCc1c(C(C)C)nc(C(C)C)c(CO)c1-c1ccccc1	1800
CC(C)c1nc(C(C)C)c(CO)c(-c2ccc(F)cc2)c1CO	> 20000
CCc1c(C)nc(C)c(CO)c1-c1ccccc1	> 20000
CCc1nc(CC)c(CO)c(-c2ccccc2)c1CC	> 20000
COCc1c(C(C)C)nc(C(C)C)c(CO)c1-c1ccc(F)cc1	9000
CCCCCc1c(C(C)C)nc(C(C)C)c([C@@H](C)O)c1-c1ccc(F)cc1 (single isomer, unassigned)	150

target: T1, Glucagon receptor; assay: Inhibitory concentration against cAMP production in hGR-CHO cells; assay type: functional, cell-based
How it was run: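 hGR-CHO cells grown to confluency, preincubated 10 min at 37 °C in assay buffer, then 10 min with 100 µM isobutylmethylxanthine. Test compound at 10 nM to 10 µM final, then glucagon at 10 pM final; 15 min incubation. Stopped with 65% ethanol; extracted cAMP measured by SPA assay. DMSO 0.1% control.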

Compound	IC50 [nM]
CC(C)=Cc1c(C(C)C)nc(C(C)C)c(CO)c1-c1ccc(F)cc1	2000

— ChEMBL document CHEMBL1135047, “Discovery of 5-hydroxyalkyl-4-phenylpyridines as a new class of glucagon receptor antagonists” (Bioorg Med Chem Lett, 2002)
